Screening data as filed in PubChem.
An excerpt weighted towards active compounds, which were near 1.1% of everything screened.
Diaph act CS: counter-screen for diaphorase-based assays: diaphorase activators and chemical reducers; Diaphorase/resazurin coupled assay, resorufin fluorescence, 16 min; stronger effect = higher value; 1 = vehicle wells, 0 = NADH-free wells; activation factor at 20 µM; 0.005% of 190,000 active;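 active = diaphorase activity raised at least twofold by the compound at 20 µM; inactive = activation factor below 2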
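Material: bacterial diaphorase enzyme (C. kluyveri); amount: enzyme 0.07 U/mL final; reagent: NADH substrate 0.114 mM plus resazurin dye 0.1 mM, final; doses: single compound dose of 20 µM, 1% DMSO final; timing: 16 min enzyme reaction, ambient temperature; measured by: fluorescence of resorufin, 544 nm excitation, 590 nm emission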
Redox H2O2 prof: compounds producing H2O2 with reducing agent – biochemical, NIH compound library profiling, artefact control for MLSCN library redox annotation, primary screen | 0.03% of 200,000 active | AID 878 | activation, % at 10 µM | DTT-dependent redox cycling H2O2, phenol red/HRP absorbance; 100% = 100 µM peroxide control, 0% = buffer;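 active = activation of at least 50% relative to the plate's high and low controls in the primary single-dose screen; inactive = activation below 50%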;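 also: compound incubated with DTT at 0.8 mM final as the reducing agent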
PMI activator: activators of human phosphomannose isomerase | purified human PMI, coupled resazurin fluorescence, 20 min; stronger effect = higher value; 1 = vehicle control, 0 substrate-free wells | activation factor at 20 µM | 0.005% of 190,000 active | AID 1214;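 active = activation factor of 2 or more at 20 µM, relative to plate controls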
Target sequence (P34949 whole entry, looked up): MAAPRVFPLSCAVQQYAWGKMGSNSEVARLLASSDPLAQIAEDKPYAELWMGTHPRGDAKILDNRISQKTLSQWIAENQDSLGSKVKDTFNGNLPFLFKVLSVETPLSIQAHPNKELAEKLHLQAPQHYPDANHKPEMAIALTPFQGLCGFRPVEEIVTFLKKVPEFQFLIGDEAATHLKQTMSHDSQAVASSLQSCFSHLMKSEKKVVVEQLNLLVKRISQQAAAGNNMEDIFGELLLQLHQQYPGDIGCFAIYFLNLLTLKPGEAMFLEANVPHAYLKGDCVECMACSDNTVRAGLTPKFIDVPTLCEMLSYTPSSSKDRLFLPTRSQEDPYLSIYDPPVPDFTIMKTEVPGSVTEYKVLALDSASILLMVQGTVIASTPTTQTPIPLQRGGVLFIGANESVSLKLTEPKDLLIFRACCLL
PMI act satM6P: PMI (human) activation, high substrate. coupled PMI enzyme assay, resazurin fluorescence, 20 min; stronger effect = higher value; 1 = untreated enzyme, 0 = substrate-free blank. activation factor at 20 µM. AID 1216. 0.34% of 190,000 active. P34949;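 active = activation factor of 2 or more at 20 µM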
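Test system: human phosphomannose isomerase with PGI, G6PDH, diaphorase coupling enzymes / Doses: 20 µM compound, 1% DMSO / Times: enzyme reaction with compound 20 min at room temperature / Measured by: Diaphorase-driven resazurin-to-resorufin fluorescence, excitation 544, emission 590 nm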
Diaph inh CS: diaphorase inhibition or chemical oxidation counter-screen; inhibition, % at 20 µM; 0.69% of 190,000 active; AID 1217; diaphorase resazurin-to-resorufin fluorescence, NADH, 16 min; bacterial (C. kluyveri) enzyme, not human;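 active = primary screen inhibition at 20 µM above a set limit, cut at about 50% in these data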;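 also: plate controls were DMSO with full reaction for no effect and wells lacking NADH for full effect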
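Test system: bacterial diaphorase enzyme (C. kluyveri); Quantity: 0.14 U/mL diaphorase, enzyme working solution; Times: reaction incubation of 16 min at room temperature; Measured by: fluorescence of resorufin formed from resazurin, Ex 544/Em 590 nm; Benchmarks: positive control minus NADH, DMSO neutral control.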
G6PDH CS: counter-screen for G6PDH assay hits: L. mesenteroides G6PDH inhibition; Purified L. mesenteroides G6PDH, diaphorase/resazurin coupled fluorescence, 45 min; inhibition, % at 5 µM; 0.12% of 200,000 active; AID 1020; in the data active = inhibition above about 50%
The depositor's hits bear a star; · = no result shown.

SMILES	Diaph act CS	Redox H2O2 prof	PMI activator	PMI act satM6P	Diaph inh CS	G6PDH CS
O=C(NC(=S)Nc1cc(S(=O)(=O)N2CCOCC2)ccc1N1CCOCC1)C1CCCC1	0.9	0	1	1.1	11	9
CCCCC(=O)Nc1ccc(Br)cc1C(=O)O	1	4	1.1	1.3	4	-2
O=C(NNC(=O)c1cc(O)c(O)c(O)c1)NC1CCCCC1	0.5	-4	0.5	0.9	50*	15
Nc1ccc(S(=O)(=O)NNC(=O)C(=O)NNc2ccccc2)cc1	1	1	1.6	2.3*	4	4
S=C(Nc1ccc(Cl)cc1)Nc1cccc2cnccc12	0.5	1	0.7	0.9	51*	33
O=c1oc2ccccc2c(N2CCOCC2)c1[N+](=O)[O-]	1.1	0	1	1	-8	16
O=C(NCCc1ccccc1)C(=O)c1c(-c2ccccc2)[nH]c2ccccc12	0.9	0	0.8	0.9	14	18
Cc1cc(C(=O)N2CCc3c([nH]c4ccccc34)C2c2c(F)cccc2Cl)no1 (configuration not stated)	0.4	-2	0.8	0.8	57*	1
O=C1c2ccccc2-c2nnc(-c3ccc(F)cc3)cc21	0.9	-1	1.1	0.9	10	-2
COc1cc(/C=C(/Sc2nnc(-c3ccc(F)cc3)o2)C(=O)O)ccc1OC(F)F	1	0	1.1	1	-4	3
CCCCc1ccc(-c2csc(/C(C#N)=C\c3ccc(C)o3)n2)cc1	0.7	3	0.9	0.9	26	1
Cc1[nH]c2ccccc2c1/C=N/Nc1ccc(F)cc1F	0.8	0	1.5	2.1*	15	-16
O=c1cc(O)c2sc(Nc3ccc(F)cc3)nc2[nH]1	0.2	0	0.3	0.4	78*	13
CCOCCCNC(=S)N1CCC(NC(=O)C23CC4CC(CC(C4)C2)C3)CC1	0.9	-2	1	1	9	3
CSc1nnc(-c2ccco2)c(-c2ccco2)n1	0.4	0	1.2	1.6	61*	27
CC1=CC(=Nc2c(C)n(C)n(-c3ccccc3)c2=O)C=C(C)C1=O	0.3	1	0.2	0.4	70*	2
[O-][N+]1=c2ccc(Nc3ccccc3)cc2=NC12CCCCC2	0.3	2	0.2	0.3	72*	48
COc1cccc(/C=N/N2CCOCC2)c1O	0.8	0	1	1	20	2
O=C(CSc1cccc[n+]1[O-])c1cc(Cl)ccc1Cl	0.9	0	1	1.1	14	11
C/C(=N\NC(=O)c1cccc(N/N=C(\C)c2cc(O)ccc2O)c1)c1cc(O)ccc1O	0.8	1	1.8	3*	15	-11
COc1ccccc1NC(=O)NCc1ccc2c(c1)OCO2	0.9	4	0.9	0.9	7	-16
COc1ccc(CNC(=O)CN2C(=O)C3C4C=CC(C4)C3C2=O)cc1 (configuration not stated)	1	0	1.1	1.1	0	5
Cc1ccc(NC2Sc3ccccc3NC2=O)cc1 (configuration not stated)	0.9	0	1.6	2.1*	7	2
C#CCN(C(=O)Nc1ccccc1)c1ccccc1	1.2	0	1.2	1.2	-22	13
N#Cc1ccccc1NC(=O)CSc1ccc([N+](=O)[O-])cn1	0.9	0	1.8	2.6*	7	1
SMILES	Diaph act CS	Redox H2O2 prof	PMI activator	PMI act satM6P	Diaph inh CS	G6PDH CS
N#CC1=C2SCN(c3ccccc3)CN2C(=O)CC1c1ccccc1Cl (configuration not stated)	0.7	-3	0.9	1.4	34	5
CCN1CCc2c(sc(NC(=O)Nc3ccc(Cl)c(Cl)c3)c2C(N)=O)C1	0.8	0	1	0.8	16	-8
C/C(=N\Nc1ccc(F)cc1F)c1ccc(Br)s1	0.9	-2	1.7	2.6*	11	-6
COc1ccccc1/C=C/C=N/NC(=O)c1ccc2nc[nH]c2c1	0.9	0	1	1.1	5	-4
CC1=C(C)/C(=N\OS(=O)(=O)c2ccccc2)C=CC1=O	0	0	0.2	0.5	100*	34
CCn1c2ccccc2c2cc(/C=N/n3cn[nH]c3=S)ccc21	0.4	-3	0.9	1	62*	3
Cc1ccc(C2C(C#N)=C(N)Oc3c2sc2ccccc32)o1 (configuration not stated)	0.4	2	0.8	0.4	55*	32
O=c1[nH]c(C(Cl)Cl)nc2sc3c(c12)CCN(Cc1ccccc1)C3	0.8	0	1.8	2.6*	18	0
CC1(C)OC2OC(C(=O)N/N=C/c3cc(Br)ccc3O)C3OC(C)(C)OC3C2O1 (configuration not stated)	0.9	0	1	1.2	11	18
O=C(CSc1ncccn1)N/N=C/c1ccccc1[N+](=O)[O-]	0.9	0	1.1	1	6	9
O=C(Cc1ccccc1)Nc1cccc(N2C(=O)C=CC2=O)c1	0.8	0	1.5	2.1*	20	5
S=C(Nc1cccnc1)Nc1cccc2cnccc12	0.4	0	0.5	1	62*	41
CCc1nc2oc3cc(OC)ccc3c(=O)c2c(=O)n1-c1ccccc1	0.9	0	0.9	1	10	0
C/C(=N\Nc1ccc(F)cc1F)c1ccc(F)cc1	0.9	3	1.4	2.4*	9	5
CC12CCC(C/C1=N\N=C1\NC(=O)/C(=C\c3ccc(Cl)cc3)S1)C2(C)C (configuration not stated)	0.7	1	0.8	0.8	25	-35
O=S(=O)(NCc1cccnc1)c1cccs1	0.8	1	0.9	0.8	18	6
Cn1c(Oc2ccccc2NCc2cccc(Br)c2)cc(=O)n(C)c1=O	0.8	2	0.9	0.9	20	7
Cc1ccc2sc(C)[n+](CCC(C)S(=O)(=O)[O-])c2c1 (configuration not stated)	0.9	0	1	1.1	11	-7
COc1ccc(OC)c(Cc2nnc(CCC(=O)N3CCCCC3c3nccs3)o2)c1 (configuration not stated)	0.9	0	0.9	1	13	0
COc1ccc(-c2cc3nnc(-c4ccccc4)nc3s2)cc1	0.9	3	1.6	2.5*	8	-2
COC(=O)CC1Sc2ccccc2NC1=O (configuration not stated)	0.9	1	0.9	1	10	4
